Screening results as filed in PubChem.
Rows were chosen to be rich in hits. Some 1.2% of all compounds tested hit in one or more screens of this group.
Tn7 DDE FP: inhibitors of Tn7 peptide binding to human fibrin DD(E). FP displacement of FITC-Tn7 peptide from fibrin DD(E); 0% = median of compound wells per plate. 370,000 compounds, 0.13% hits. P02675. inhibition, % at 8.3 µM;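 active = inhibition above the mean of compounds falling within the control limits plus 3 SD of them, cut at about 14% in these data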;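 also: 0% = plate median of compound wells and 100% = 10 µM Aha-Tn7 peptide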
Target sequence (P02675 whole entry, looked up): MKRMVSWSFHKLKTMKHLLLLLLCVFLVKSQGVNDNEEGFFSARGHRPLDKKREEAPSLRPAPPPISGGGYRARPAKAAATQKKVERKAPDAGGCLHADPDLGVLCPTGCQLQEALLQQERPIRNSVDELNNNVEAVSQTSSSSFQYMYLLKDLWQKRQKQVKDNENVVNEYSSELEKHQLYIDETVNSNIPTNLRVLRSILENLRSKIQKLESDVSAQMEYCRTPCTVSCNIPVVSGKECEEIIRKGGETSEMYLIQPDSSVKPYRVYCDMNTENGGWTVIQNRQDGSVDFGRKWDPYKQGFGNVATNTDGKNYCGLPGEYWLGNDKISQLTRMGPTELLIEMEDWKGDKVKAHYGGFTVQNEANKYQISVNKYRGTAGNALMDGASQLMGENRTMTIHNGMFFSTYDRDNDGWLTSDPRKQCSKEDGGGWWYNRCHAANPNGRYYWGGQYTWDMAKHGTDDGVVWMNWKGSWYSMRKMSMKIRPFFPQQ
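system = human fibrin DD(E) protein | quantity = DD(E) 2 µM final | medium = Tris/NaCl/CaCl2 buffer, pH 7.8 | also added = labelled Tn7 tracer, 0.1 µM | compound dosing = single point at 8.3 µM | timing = compound with protein 10 min, then 3 h after probe, room temperature | signal = FP measurement | benchmarks = Aha-Tn7 high control | repeats = one replicate per compound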
CRFR2-BP antag: antagonists of CRF-binding protein/CRF-R2 receptor complex | HEK293 CRF-R2/CRF-BP, CRF-induced calcium fluorescence | inhibition, % at 11.8 µM | 350,000 compounds, 0.59% hits | AID 588475;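 active = inhibition of the ligand-induced calcium signal above about 50% at the single tested concentration, limit read from the data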
Tn6 DDE FP: DD(E)-Tn6 binding inhibition, primary FP screen | P02675 | Fibrin DD(E) TRITC-Tn6 fluorescence polarization displacement | inhibition, % at 8.3 µM | 370,000 compounds, 0.21% hits | AID 720509;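 active = inhibition above a per-campaign cutoff: mean of compounds within control limits plus 3 SD, cut at about 15% in these data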;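 also: 0% = median of all compound wells on the plate and 100% = blocking peptide control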
CRFR2-BP ag: agonists of human CRF-binding protein/CRF-R2 receptor complex. HEK293 CRF-R2/CRF-BP, calcium dye fluorescence (FLIPR); percent of saturating CRF peptide response. activation, % at 13.2 µM. 350,000 compounds, 0.46% hits. AID 588473;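 active = activation of at least 50%, plus an integration ratio under a set limit after plate pattern correction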;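 also: plate controls were neutral control wells without compound for no effect and CRF at EC100 for full effect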
Active calls of the source: *; . = no result shown; + = active, no number.

SMILES	Tn7 DDE FP	CRFR2-BP antag	Tn6 DDE FP	CRFR2-BP ag
Cc1ccccc1Cn1nc(C)c(NC(=O)c2cc(-c3cccs3)on2)c1C	.	57*	.	2
COC(=O)C1CN(C2CCCC2)CCS(=O)(=O)N1Cc1cn(Cc2ccc(F)cc2)nn1 (stereo not drawn)	-7	.	6	.
CC1=CC2(C)NC(=O)C(C)C12 (stereo not drawn)	0	-16	3	5
COc1cc(-c2n[nH]c(=S)n2/N=C/c2cccn2C)cc(OC)c1OC	-5	-18	1	104*
COc1ccc(C2CC(c3c(O)cc(C)oc3=O)=NCCS2)c(OC)c1 (stereo not drawn)	.	-5	.	5
CC1CCCCC1N(C(=O)c1cc(C2CC2)on1)C1CCCCC1 (stereo not drawn)	4	.	1	.
C=CCN1[C@@H](Cc2ccccc2)COc2cccc(N3CCCC3)c2S1(=O)=O	-9	.	-9	.
Cc1ccc(C(=O)N/N=C\c2ccccn2)cn1	3	113*	5	2
COC(=O)C1=C(NC(=O)c2cccc(OC)c2)CCS1	.	67*	.	-4
COc1ccc2c(c1)c(C(=O)O)c(C)n2-c1ccc(Cl)cc1	-4	106*	-6	3
COc1cc(/C=C(\C#N)C(=O)c2ccc(O)c(O)c2)cc(I)c1O	3	-215	0	188*
O=C(NC(=S)NCC1CCCO1)C(c1ccccc1)c1ccccc1 (stereo not drawn)	-3	55*	-3	2
COc1ccc(CCNC(=O)COc2ccc(N(C)S(=O)(=O)c3ccc(C)cc3)cc2)cc1OC	-7	103*	2	-2
CCCCN1C(=O)/C(=C/C=C2\Oc3ccccc3N2CC)SC1=S	0	-365	1	287*
COc1ccc(S(=O)(=O)N(C)C[C@@H]2Oc3c(NC(=O)Nc4ccccc4)cccc3C(=O)N([C@@H](C)CO)C[C@H]2C)cc1	5	.	-3	.
CC(C)N(C(=O)[C@H]1C[C@H](CC(=O)NCc2ccco2)C(=O)N2CCc3c([nH]c4cc(CCC(=O)N(C)C)ccc34)[C@]12C)C(C)C	1	60*	-3	-3
O=S(=O)(/N=C(\c1ccc(F)cc1)N1CCOCC1)c1ccccc1	2	-21	2	50*
CCN1CCN(Cc2ccc(NC(=O)c3cc(NC(=O)C(=O)c4c[nH]c5ccccc45)cc(OC)c3)cc2C(F)(F)F)CC1	4	-12	44*	2
COc1ccc(OCC(C)CN2CCC(C(O)(c3ccccc3)c3ccccc3)CC2)cc1 (stereo not drawn)	-7	.	-3	.
C/C(=N\NC(=S)Nc1ccc(C)cc1)c1cccc(N)c1	-1	17	0	179*
C=CCSc1nc2c(c(=O)[nH]1)C(c1ccccc1)C(C#N)=C(N)O2 (stereo not drawn)	4	-2	1	-1
CC1=CC(=O)C(C(C)C)=C/C1=N/OS(=O)(=O)c1ccccc1	-3	-63	6	51*
Nc1sc2c(c1C(=O)NCCc1ccccc1)CCCC2	-1	.	28*	.
N=C(N)SCc1nc2ccccc2c(=O)n1-c1ccccc1Cl	-5	-9	-4	-2
O=C(CSc1ccc(-c2ccncc2)nn1)N1CCN(c2ccccc2)CC1	-7	63*	-8	2
SMILES	Tn7 DDE FP	CRFR2-BP antag	Tn6 DDE FP	CRFR2-BP ag
Cc1cc(NC(=O)CCSc2nc(-c3ccco3)cc(C(F)(F)F)n2)no1	6	91*	-5	2
COc1ccccc1OCC(=O)NCc1ccco1	3	13	-5	-3
C#CCOCCOCCOCCNc1nc(N2CCN(C(=O)CCCCCCCCCCNC(=O)Cn3cc(CCCCCN)nn3)CC2)nc(N2CCN(C(=O)CCCCCCCCCCNC(=O)[C@H]([C@@H](C)CC)n3cc(CCCCCN)nn3)CC2)n1	.	-61	.	89*
COc1ccc(CNC(=O)C[C@H]2C[C@H](C(=O)N3CCCCC3)[C@@]3(C)c4[nH]c5cc(CCC(=O)N(C)C)ccc5c4CCN3C2=O)cc1OC	7	8	16*	1
CN(Cc1ccc(F)cc1)S(=O)(=O)c1nnc(NC(=O)c2ccccc2)s1	-3	14	-7	7
COc1ccc(C(=O)NC(=S)NNC(=O)c2ccco2)cc1	3	-1	1	1
CCCCOC1CC(c2ccc(OCc3ccc(OC)cc3)c(OC)c2)N(C)O1 (stereo not drawn)	-8	89*	5	-3
Cc1ccc(C)c(NC(=O)CN2C(=O)CCSc3ccccc32)c1	-4	.	-4	.
O=C(Nc1cc(-c2ccccc2)sc1C(=O)O)c1cccc(F)c1	1	73*	-1	-1
C[n+]1c(-c2ccccc2)cc2c(=Cc3ccc([N+](=O)[O-])cc3)c3ccccc3n21	0	-20	-1	3
Cn1c2ccsc2c2ncn(Cc3ccccc3F)c(=O)c21	-8	-2	9	-2
NC(=NCc1ccccc1)c1cccc([N+](=O)[O-])c1	2	1	3	2
CN1C(=O)/C(=C\c2ccccc2F)Sc2ccc(C(=O)NC3CCN(Cc4ccccc4)CC3)cc21	2	-15	0	1
CCCCNC(=O)NCCCN1CCN(c2ccc(F)cc2)CC1	-2	.	-10	.
COC(=O)[C@]12C[C@H](CC(=O)N3CCN(C(=O)C4CC4)CC3)C(=O)N(Cc3cccc4ccccc34)C1=C[C@H](C(C)(C)C)O[C@@H]2C	3	.	-4	.
COc1ccccc1Nc1nc(-c2c(C)[nH]c3ccccc23)cs1	-6	15	-2	-2
COc1ccc(N2C(=O)c3cccc4cccc(c34)C2=O)cc1	-3	-89	1	85*
COc1cc(/C=N/N=C2/NC(=O)C(Cc3ccccc3)S2)ccc1O (stereo not drawn)	12	-8	1	0
COc1ccc(S[C@]2(C(=O)N3CCN(c4ncccn4)CC3)CC(=O)N(C(=O)c3ccccc3)[C@@H]2c2ccc(OC)cc2)cc1	4	.	2	.
O=C(O)C1C2C=CC(C2)C1C(=O)NCCc1cccc(Cl)c1 (stereo not drawn)	-2	50*	-3	1
CC(C)(C)N(Cc1cn(CC2CCCCC2)nn1)S(=O)(=O)c1ccccc1Br	1	.	5	.
C/C(=N\OC(=O)c1ccc(OC(C)C)cc1)c1ccc(C)c(C)c1	-1	73*	-10	-2
O=C1CCc2nc3ccccc3c(=O)n2N1	.	80*	.	-1
CN(C)c1ccc(/C=C/c2ccc3c4ccccc4ccc3[n+]2-c2ccccc2)cc1	9	19	+	0
N#CC(C#N)=NNc1ccc(S(=O)(=O)N2CCCCC2)cc1	-4	66*	-1	99*
CC(=O)c1ccc(NC(=O)NC2CCCCN(Cc3cccc(Cl)c3)C2=O)cc1 (stereo not drawn)	0	.	-5	.
CC(C)Cc1nnc(NC(=O)CCC(=O)N2CCN(c3ccccc3F)CC2)s1	0	-6	11	1
COc1ccc(OC)c(C(=O)CSc2nnc(SCc3cccc4ccccc34)s2)c1	2	.	-5	.
